mIAP activ = activators of mouse IAP, primary screen, biochemical, luminescence, uHTS | intestinal alkaline phosphatase [Mus musculus] | activation factor at 10 µM | muIAP, CDP-Star luminescence, 30 min; stronger effect = higher value; 1 = vehicle-only enzyme signal, 0 = enzyme-free wells | 0.24% of 330,000 active;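 active = activation factor of at least 2 at 20 µM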
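also added = chemiluminescent substrate CDP-Star | test system = mouse IAP enzyme | signal = chemiluminescence readout | compound = DMSO-dissolved test compounds | incubation = 30 min at room temperature | benchmarks = DMSO wells, no-enzyme wells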
hIAP inh = human IAP inhibitors, primary screen, biochemical, luminescence, uHTS; Intestinal-type alkaline phosphatase (Homo sapiens), P09923; purified IAP, CDP-Star luminescence, 30 min; inhibition, % at 10 µM; 0.12% of 330,000 active; AID 2544, 2010;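 active = inhibition reaching a set limit with compound at 10 µM in the primary screen, cut at about 35% in these data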;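 note: plate controls were DMSO wells with enzyme for no effect and no-enzyme buffer wells for full effect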
Target sequence (P09923 whole entry, looked up): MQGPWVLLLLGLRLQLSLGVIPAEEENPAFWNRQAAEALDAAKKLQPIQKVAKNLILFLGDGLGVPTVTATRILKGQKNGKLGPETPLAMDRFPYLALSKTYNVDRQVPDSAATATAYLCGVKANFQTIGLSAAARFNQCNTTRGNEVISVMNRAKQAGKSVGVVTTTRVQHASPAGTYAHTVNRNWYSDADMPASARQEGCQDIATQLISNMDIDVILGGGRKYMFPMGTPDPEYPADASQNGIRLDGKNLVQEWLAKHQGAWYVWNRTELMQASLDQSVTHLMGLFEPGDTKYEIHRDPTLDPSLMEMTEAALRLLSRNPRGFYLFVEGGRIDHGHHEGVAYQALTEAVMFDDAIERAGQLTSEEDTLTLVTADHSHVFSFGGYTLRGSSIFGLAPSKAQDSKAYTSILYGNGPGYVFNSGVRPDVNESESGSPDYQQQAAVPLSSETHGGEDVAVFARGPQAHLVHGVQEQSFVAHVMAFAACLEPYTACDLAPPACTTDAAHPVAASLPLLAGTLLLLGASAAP
hIAP activ = human IAP activators, primary screen, biochemical, luminescence, uHTS | purified human IAP, CDP-Star luminescence, 30 min; stronger effect = higher value; 1 = vehicle-only enzyme, 0 = enzyme-free background | activation factor at 10 µM | 0.16% of 330,000 active | AID 2524, 2010;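 active = activation factor of the enzyme at least 2-fold when tested at 20 µM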
bIAP act = bovine intestinal alkaline phosphatase activators, primary screen, biochemical, bovine IAP, CDP-star luminescence; alkaline phosphatase, intestinal [Bos taurus]; purified bovine IAP, 30 min; stronger effect = higher value; fold of DMSO-control signal, blank-subtracted; activation factor at 20 µM; 0.17% of 200,000 active; AID 1016, 2008;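 active = activation factor of 2 or more at 20 µM, a signal rise over negative controls twice the positive control's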
bIAP inh = bovine intestinal alkaline phosphatase inhibitors, primary screen, selectivity assay for TNAP inhibitor project, biochemical, bovine IAP, CDP-star luminescence; inhibition, % at 20 µM; 190,000 tested, under 10 active; alkaline phosphatase, intestinal [Bos taurus]; purified bovine IAP, 30 min;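 active = over 50% inhibition of intestinal alkaline phosphatase at 20 µM in the single-dose screen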
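System: purified bovine intestinal alkaline phosphatase (IAP) enzyme; Input: IAP diluted 1/65,000,000 in the well; Measured by: CDP-star luminescence signal; Compound dosing: 20 µM single dose; Incubation: 30 min reaction at room temperature.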
mIAP inh = inhibitors of mouse IAP, primary screen, biochemical, luminescence, uHTS. purified mouse IAP, CDP-Star luminescence, 30 min. 0.2% of 330,000 active. inhibition, % at 10 µM. intestinal alkaline phosphatase [Mus musculus];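 active = inhibition of at least 40% at 10 µM in the primary screen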;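 note: plate controls were DMSO with enzyme for no effect and no enzyme wells for full effect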
hIAP act confirm = human IAP activators, confirmation, biochemical, luminescence, single concentration, uHTS hits; shares compounds with hIAP activ; purified IAP, CDP-Star luminescence, 30 min; stronger effect = lower value; activation (%Activity, negative = activation), % at 8.3 µM; 10% of 880 active;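 active = at least twofold enzyme activation in any of six single-dose repeats, which the averaged readout prints as negative percent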
mIAP inh conf = inhibitors of mouse IAP, confirmation, biochemical, luminescence, single concentration; purified mouse IAP, CDP-Star luminescence, 30 min; inhibition, % at 10 µM; shares compounds with mIAP inh; 4.7% of 11,000 active;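 active = inhibition of at least 40% at 10 µM in either of the two replicates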;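 note: plate controls were DMSO wells with enzyme for no effect and buffer wells lacking enzyme for full effect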
Starred values were filed as active, the others as inactive. The list is not random: actives were taken first. Their share in the collection is about 0.77%.

CCCCCCOc1ccc(CN2CCN(CCO)CC2)cc1 was read as mIAP activ 0.98, hIAP inh 5, hIAP activ 0.95, bIAP act 1.1, bIAP inh -6 and mIAP inh 2.
Screening C=CCN1C(=O)/C(=C/c2ccc(Br)s2)C(=O)NC1=S returned mIAP activ 0.57, hIAP inh -11, hIAP activ 1.1, mIAP inh 43* and mIAP inh conf 53*.
`Cc1cccc(N2C(=O)NC(=O)/C(=C\C=C\c3ccco3)C2=O)c1` gave mIAP activ 0.55, hIAP inh 2, hIAP activ 0.98, mIAP inh 45* and mIAP inh conf 53*.
Screening c1ccc2[nH]c(CCNC3CCCCC3)nc2c1 returned mIAP activ 0.96, hIAP inh 2, hIAP activ 0.98, bIAP act 2.2*, bIAP inh -120 and mIAP inh 4.
Screening Cc1ccc(N2C(=O)/C(=C/c3ccc(CN(CCC#N)S(C)(=O)=O)o3)C(=O)NC2=S)cc1C returned mIAP activ 0.57, hIAP inh 9, hIAP activ 0.91, bIAP act 1.1, bIAP inh -7, mIAP inh 43* and mIAP inh conf 46*.
Screening CCCCC1C(=O)NC(=S)NC1=O returned mIAP activ 0.72, hIAP inh 1, hIAP activ 0.99, bIAP act 0.9, bIAP inh 6 and mIAP inh 28.
Screening CN1C(=O)/C(=C/C=C/c2ccco2)C(=O)NC1=S returned mIAP activ 0.34, hIAP inh 6, hIAP activ 0.94, mIAP inh 66* and mIAP inh conf 62*.
COc1cc(/C=C/[N+](=O)[O-])ccc1O was read as mIAP activ 0.54, hIAP inh 24, hIAP activ 0.76, bIAP act 0.9, bIAP inh 11 and mIAP inh 46*.
For COc1cccc(N2C(=O)NC(=O)/C(=C/c3ccc([N+](=O)[O-])s3)C2=O)c1 the results were mIAP activ 0.52, hIAP inh 7, hIAP activ 0.93, mIAP inh 48* and mIAP inh conf 51*.
`N/C(=N\[N+](=O)[O-])N/N=C/c1ccc(O)cc1` gave mIAP activ 0.98, hIAP inh 17, hIAP activ 0.83, bIAP act 1, bIAP inh -2 and mIAP inh 2.
CCNc1nc(Cl)nc(NC(C)C)n1 was read as mIAP activ 1.1, hIAP inh -4, hIAP activ 1, bIAP act 1, bIAP inh 4 and mIAP inh -7.
`COc1ccc(N2C(=O)NC(=O)/C(=C\c3ccc([N+](=O)[O-])s3)C2=O)cc1` gave mIAP activ 0.77, hIAP inh 5, hIAP activ 0.95, bIAP act 1, bIAP inh 2 and mIAP inh 23.
Screening N[C@@H](CCl)C(=O)O returned mIAP activ 1.1, hIAP inh -28, hIAP activ 1.3 and mIAP inh -5.
For O=C/C=C/c1ccccc1 the results were mIAP activ 0.96, hIAP inh 9, hIAP activ 0.91 and mIAP inh 4.
`CN(C)c1nc(-c2ccccc2)[n+](C)s1` gave mIAP activ 0.94, hIAP inh 42*, hIAP activ 0.58, bIAP act 1, bIAP inh 1, mIAP inh 6 and hIAP act confirm 7.
For O=C(NC1CCCCC1)Oc1cc2oc(=O)sc2cc1Cl the results were mIAP activ 0.39, hIAP inh -8, hIAP activ 1.1, mIAP inh 61* and mIAP inh conf 76*.
CCOc1ccc2nc(N=Nc3c(O)[nH]c(=S)[nH]c3=O)sc2c1 was read as mIAP activ 0.56, hIAP inh 16, hIAP activ 0.84, bIAP act 0.7, bIAP inh 34 and mIAP inh 44*.
Screening CN(C)C(=O)Oc1noc2cc(Cl)ccc12 returned mIAP activ 1, hIAP inh -31, hIAP activ 1.3 and mIAP inh -2.
C#C[C@@]1(O)CCC2C3CCC4=C/C(=N/OCC(=O)NC(CCC(N)=O)C(=O)O)CC[C@]4(C)C3CC[C@@]21C (some centres undefined) was read as mIAP activ 0.99, hIAP inh -1, hIAP activ 1 and mIAP inh 1.
For O=C(c1c[nH]cc1-c1ccccc1)c1cccc2ccccc12 the results were mIAP activ 1, hIAP inh 15, hIAP activ 0.85, bIAP act 1, bIAP inh -3 and mIAP inh 0.
Screening CCCOP(=O)(O)c1c([N+](=O)[O-])cc(C(F)(F)F)cc1[N+](=O)[O-] (tested in a mixture with another compound) returned mIAP activ 0.96, hIAP inh 12, hIAP activ 0.88, bIAP act 0.9, bIAP inh 7 and mIAP inh 4.
For O=C1NC(=O)N(c2ccccc2F)C(=O)/C1=C/c1ccc(Sc2nc3ccccc3[nH]2)o1 the results were bIAP act 0.9 and bIAP inh 13.
CCCCOc1ccc(CN2CCN(CCO)CC2)cc1 was read as mIAP activ 0.97, hIAP inh 37*, hIAP activ 0.63, bIAP act 1, bIAP inh 1, mIAP inh 3 and hIAP act confirm -22.
`Cc1cccc(OCCn2cccc2/C=C2/C(=O)NC(=O)N(Cc3ccco3)C2=O)c1` gave mIAP activ 0.6, hIAP inh 10, hIAP activ 0.9, mIAP inh 40* and mIAP inh conf 57*.

Assay outcomes as filed in PubChem BioAssay.
